# Experimental data: ChEMBL document CHEMBL1154143, “Cytotoxic and anti-inflammatory cembranoids from the soft coral Lobophytum crassum” (J Nat Prod, 2008)
# Key:
# HepG2 = assay: Cytotoxicity against human HepG2 cells by MTT assay; assay type: functional, cell-based
# In short: (§1)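 Human cancer cell lines obtained from ATCC. Cytotoxicity read by MTT colorimetric method.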
# [1] = Cytotoxicity against human Hep3B cells by MTT assay; assay type: functional, cell-based, Hep 3B2; in short: as §1
# MDA-MB-231 = assay: Cytotoxicity against human MDA-MB-231 cells by MTT assay; assay type: functional, cell-based; in short: as §1
# MCF7 = assay: Cytotoxicity against human MCF7 cells by MTT assay; assay type: functional, cell-based; in short: as §1
# A549 = assay: Cytotoxicity against human A549 cells by MTT assay; assay type: functional, cell-based; in short: as §1
# Ca9-22 = assay: Cytotoxicity against human Ca9-22 cells by MTT assay; assay type: functional, cell-based; in short: as §1
# RAW264.7 [2] = assay: Antiinflammatory activity in mouse RAW264.7 cells assessed as reduction in LPS-induced iNOS protein level at 10 uM treated 5 mins before LPS challenge by Western blot analysis relative to control; assay type: functional; design: scale not given: the % may be the effect or the level left
# In short: (§2)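 Murine RAW 264.7 macrophages kept in DMEM with 10% heat-inactivated FBS at 37 °C, 5% CO2. Compound added 5 min before LPS (0.01 µg/mL), then 16 h incubation. Lysates of equal protein run on SDS-PAGE and blotted. iNOS and COX-2 probed, β-actin used as loading control, ECL detection. Band IOD expressed relative to the LPS-only control. One-way ANOVA with Student-Newman-Keuls test.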
# RAW264.7 [3] = assay: Antiinflammatory activity in mouse RAW264.7 cells assessed as reduction in LPS-induced COX2 protein level at 10 uM treated 5 mins before LPS challenge by Western blot analysis relative to control; assay type: functional; design: scale not given: the % may be the effect or the level left; in short: as §2
Compound,IC50 (HepG2) [µg/mL],IC50 [1] [µg/mL],IC50 (MDA-MB-231) [µg/mL],IC50 (MCF7) [µg/mL],IC50 (A549) [µg/mL],IC50 (Ca9-22) [µg/mL],Activity (RAW264.7 [2]) [%],Activity (RAW264.7 [3]) [%]
C=C1C(=O)O[C@H]2/C=C(\C)CC/C=C(/C(=O)O)CC/C=C(\C)CC[C@@H]12 [LOBOHEDLEOLIDE],> 5,4.7,> 5,> 5,4.6,2.8,21.5,39.2
C=C1C(=O)O[C@H]2/C=C(\C)CC/C=C(\C)C/C=C/[C@](C)(O)CC[C@@H]12 [CRASSUMOLIDE D],> 5,> 5,> 5,> 5,> 5,> 5,,
COc1cccc2c1C(=O)c1c(O)c3c(c(O)c1C2=O)C[C@@](O)(C(=O)CO)C[C@@H]3O[C@H]1C[C@H](N)[C@H](O)[C@H](C)O1 [DOXORUBICIN],0.2,0.2,0.2,0.2,,0.1,,
C/C1=C\[C@@H]2OC(=O)[C@@H](CN(C)C)[C@@H]2CCC(C)/C=C/C/C(C(=O)O)=C/CC1 (stereo not given in full),> 5,> 5,> 5,> 5,> 5,> 5,,
C=C1C(=O)O[C@H]2/C=C(\C)CC[C@H](OC(C)=O)[C@@]3(C)CC[C@H](OO3)/C(C)=C\C[C@@H]12 [DENTICULATOLIDE],2.4,2.5,2,2,2.3,1.2,10.2,34.3
C=C(CO)[C@@H]1CC[C@@](C)(OO)/C=C/C/C(C)=C/CC/C(C)=C/[C@@H]1O [CRASSUMOLIDE E],> 5,> 5,> 5,> 5,> 5,> 5,,
C=C(CO)[C@@H]1CC/C(C)=C/CC/C(C)=C/CC/C(C)=C/[C@@H]1O,> 5,> 5,> 5,> 5,> 5,> 5,,
C=C1C(=O)O[C@H]2/C=C(\C)CC/C=C(\C(=O)OC)CC/C=C(\C)CC[C@@H]12 [CRASSUMOLIDE C],> 5,> 5,> 5,> 5,> 5,1.7,2.3,34.5
O=C(/C=C/c1ccc(O)c(O)c1)OCCc1ccccc1 [CAFFEIC ACID PHENETHYL ESTER],,,,,,,2.5,67.2
C=C1C(=O)O[C@H]2C/C(C)=C/[C@@H](O)C/C(C)=C/CC/C(C)=C/C[C@H]12 [CRASSUMOLIDE A],> 5,> 5,> 5,> 5,> 5,3.2,26.8,50.2
C=C1C(=O)O[C@H]2/C=C(\C)C/C=C/[C@@](C)(O)CC/C=C(\C)CC[C@@H]12 [CRASSUMOLIDE F],> 5,> 5,> 5,> 5,> 5,> 5,,
C=C1C(=O)O[C@H]2/C=C(\C)CC/C=C(\CO)CC/C=C(\C)CC[C@@H]12 [CRASSUMOLIDE B],> 5,> 5,> 5,> 5,> 5,> 5,,
